From ChEMBL document CHEMBL1135487, “Structure-activity relationship for enhancement of paracellular permeability across Caco-2 cell monolayers by 3-alkylamido-2-alkoxypropylphosphocholines” (J Med Chem, 2002) come the findings set out here.

Assay [1] concerns Caco-2. The experiment in a line: Increase in the mannitol flux by 10-fold (EC10x) of the control value. It counts as functional, Homo sapiens. The gist of the method: (§1)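 Caco-2 monolayers on filters, TEER 600–800 Ω·cm². Enhancer at 0.01–5.0 mM in HBSS applied apically for 20 min, then washed out. Apical side then given 0.1 mM [3H]mannitol, 37 °C, sink conditions. Basolateral samples taken at 20, 40, 60 and 90 min and counted by liquid scintillation. EC10x = concentration raising mannitol permeability 10-fold over control; triplicate.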

Assay [2] has as its system Caco-2. Briefly: Decrease in the trans-epithelial electrical resistance(TEER) in Caco-2 cell monolayers. It counts as functional, cell-based. The following applies: Homo sapiens. The gist of the method: (§2)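 Caco-2 cells (passage 45–55) grown on 1.0 cm² polycarbonate filters for 20–22 days and equilibrated 1 h in HBSS (25 mM HEPES, 25 mM glucose, pH 7.4) at 37 °C; monolayers with TEER 600–800 Ω·cm² used. Compound applied apically in HBSS at various concentrations for 20 min at room temperature. TEER read by voltohmmeter, blank filter subtracted. EC50 = concentration cutting TEER 50% versus untreated; triplicate, mean ± SD.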

Assay [3] can be described thus: Concentration to decrease mitochondrial dehydrogenase vs concentration to decrease TEER (IC50/EC50). The assay is classed as functional. The gist of the method:
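Ratio of two values measured on Caco-2 cells (passage 45–55). IC50: cells grown 96 h, exposed 20 min to phospholipid in HBSS, MTT added for 120 min more, SDS/HCl-isobutanol stop, absorbance 590 nm. EC50: 20–22-day monolayers (TEER 600–800 Ω·cm²), 20 min apical exposure in HBSS at room temperature, 50% TEER fall vs untreated. Triplicates.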

Assay [4] has as its system Caco-2. The experiment in a line: Critical Micelle Concentration (CMC) determined by fluorescence assay using DPH as a probe. It counts as functional, Homo sapiens. The essentials:
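Aqueous phosphocholine solutions over a concentration range received DPH (1 µL of 10 mM stock in THF per 2 mL). They were held 30 min in the dark at room temperature, then fluorescence was read (ex 365, em 460 nm). CMC was taken as the intersection of linear fits below and above the intensity inflection; mean of triplicates.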

In assay [5] the test system is Caco-2. The experiment in a line: Concentration to increase the mannitol flux by 10-fold (EC10x) of the control value. It counts as functional, Homo sapiens. The gist of the method: as §1
Assay [6] has as its system Caco-2. The experiment in a line: Concentration to decrease the transepithelial electrical resistance (TEER) in Caco-2 cell monolayers. The assay is classed as functional, cell-based. As to conditions: Homo sapiens. The essentials:
as §2

Each structure is given as a SMILES string.

Broadly, the EC50 is the concentration giving half of the maximal effect. Low readings indicate an effect from little substance, high ones a need for much substance. `CCCCOC(CNC(=O)CCC)COP(=O)([O-])OCC[N+](C)(C)C` (centres undefined): the EC10x in the assay on Caco-2 [1] was greater than 5000 µM. The EC50 in the assay with Caco-2 [2] is greater than 5000 µM.

On to `CCCCCCCCCCCCCCCCOC(CNC(=O)CCCCCCCCC)COP(=O)([O-])OCC[N+](C)(C)C` (centres undefined), for which the EC10x with Caco-2 [1] is greater than 2000 µM. Moreover, the EC50 in the assay on Caco-2 [2] was greater than 2000 µM.

`CCCCCCCCCCCCOC(CNC(C)=O)COP(=O)([O-])OCC[N+](C)(C)C` (centres undefined): the EC10x in the assay on Caco-2 [1] was determined as 4270 µM. In addition, the EC50 in the assay with Caco-2 [2] amounted to 780 µM. Moreover, the Potency index in assay [3] is 1.72.

`CCCCCCCCCCCCCC(=O)NCC(COP(=O)([O-])OCC[N+](C)(C)C)OCC` (centres undefined) showed a CMC in the assay on Caco-2 [4] of 148 µM. The same compound came in with an EC10x in the assay on Caco-2 [1] of 890 µM. For the same compound, the EC50 with Caco-2 [2] was found to be 80 µM. In addition, the Potency index in assay [3] came out at 2.

In the assay on Caco-2 [1], `CCCCCCCCCCCCCCCCOC(CNC(=O)CCCCCCCCCCC)COP(=O)([O-])OCC[N+](C)(C)C` (centres undefined) had an EC10x greater than 500 µM. Also, the EC50 with Caco-2 [2] was greater than 500 µM.

As for `CCCCCCCC(=O)NCC(COP(=O)([O-])OCC[N+](C)(C)C)OCCCCCC` (centres undefined), the EC10x in the assay on Caco-2 [1] is greater than 5000 µM. Besides, the EC50 with Caco-2 [2] was greater than 5000 µM.

Turning to `CCCCCCCCCC(=O)NCC(COP(=O)([O-])OCC[N+](C)(C)C)OCCCCCCCC` (centres undefined), in the assay with Caco-2 [4], the CMC was 55.3 µM. Further, the EC10x in the assay on Caco-2 [5] is 1210 µM. The compound further yielded an EC50 in the assay on Caco-2 [6] of 300 µM. In assay [3], the Potency index stood at 1.27.

In turn, `CCCCCCCCCCCCCCCCCCOC(CNC(C)=O)COP(=O)([O-])OCC[N+](C)(C)C` (centres undefined) displayed an EC10x in the assay on Caco-2 [1] of 340 µM. For the same compound, in the assay with Caco-2 [2], a half-maximal effect (EC50) was put at 90 µM. Further, in assay [3], the Potency index came out at 1.11.

The compound `CCCCCCCCCCCCCCCC(=O)NCC(COP(=O)([O-])OCC[N+](C)(C)C)OCCCCCCCC` (centres undefined) came in with an EC10x with Caco-2 [1] greater than 5000 µM. The EC50 in the assay on Caco-2 [2] is greater than 5000 µM.

For `CCCCCCCCCCCCCCCC(=O)NCC(COP(=O)([O-])OCC[N+](C)(C)C)OCCCCCCCCCC` (centres undefined), the EC10x with Caco-2 [1] is greater than 2000 µM. In addition, the EC50 in the assay on Caco-2 [2] was greater than 2000 µM.

In the case of `CCCCCCCCCCCCCCCCOC(CNC(C)=O)COP(=O)([O-])OCC[N+](C)(C)C` (centres undefined), the EC10x in the assay with Caco-2 [1] is 350 µM. In the assay with Caco-2 [2], this compound displayed an EC50 of 70 µM. The compound also gave a Potency index in assay [3] of 1.43.

As for `CCCCCCCCCCCCCCCC(=O)NCC(COP(=O)([O-])OCC[N+](C)(C)C)OCCCCCCCCCCCC` (centres undefined), the EC10x in the assay with Caco-2 [1] is greater than 1000 µM. In the assay with Caco-2 [2], the EC50 is greater than 1000 µM.

`CCCCCCCCCC(=O)NCC(COP(=O)([O-])OCC[N+](C)(C)C)OCCCC` (centres undefined) yielded a CMC in the assay with Caco-2 [4] of 1170 µM. In the assay with Caco-2 [1], the EC10x is greater than 5000 µM. Besides, a half-maximal effect in the assay with Caco-2 [2] (EC50) was put at 3190 µM. In assay [3], this compound showed a Potency index of 1.24.

In turn, `CCCCCCCC(=O)NCC(COP(=O)([O-])OCC[N+](C)(C)C)OCCCC` (centres undefined) registered an EC10x in the assay with Caco-2 [1] greater than 5000 µM. The compound also showed an EC50 in the assay with Caco-2 [2] greater than 5000 µM.

For `CCCCCCCCCCCCCCOC(CNC(=O)CCCCCCCCC)COP(=O)([O-])OCC[N+](C)(C)C` (centres undefined), the EC10x with Caco-2 [1] is greater than 2000 µM. In the assay on Caco-2 [2], the EC50 was greater than 2000 µM.

In the assay on Caco-2 [1], `CCCCCCCCCCCCCCCCCC(=O)NCC(COP(=O)([O-])OCC[N+](C)(C)C)OCCCCCCCC` (centres undefined) had an EC10x greater than 5000 µM. Further, in the assay with Caco-2 [2], the EC50 is greater than 5000 µM.

Compound `CCCCCCCCCCCCCCCCOC(CNC(=O)CCCCC)COP(=O)([O-])OCC[N+](C)(C)C` (centres undefined) showed an EC10x in the assay on Caco-2 [1] of 1350 µM. This compound gave an EC50 with Caco-2 [2] of 300 µM. In assay [3], the Potency index worked out at 0.93.

Compound `CCCCCCCCCCCCCCCC(=O)NCC(COP(=O)([O-])OCC[N+](C)(C)C)OCCCCCC` (centres undefined) showed an EC10x in the assay with Caco-2 [1] of 1610 µM. Also, in the assay on Caco-2 [2], the response was half-maximal at 520 µM (EC50). The Potency index in assay [3] was 0.6.

Consider `CCCCCCCCCCCC(=O)NCC(COP(=O)([O-])OCC[N+](C)(C)C)OCCCCCC` (centres undefined), for which the EC10x with Caco-2 [1] came out at 1010 µM. For the same compound, the EC50 in the assay with Caco-2 [2] was found to be 190 µM. This compound also showed a Potency index in assay [3] of 0.84.

In the assay with Caco-2 [1], `CCCCCCCCCCCCCCCC(=O)NCC(COP(=O)([O-])OCC[N+](C)(C)C)OCCCC` (centres undefined) came in with an EC10x of 480 µM. In addition, it took 90 µM to reach a half-maximal effect in the assay with Caco-2 [2] (EC50). The Potency index in assay [3] was determined as 1.11.

Compound `CCCCCCCCCCCCOC(CNC(=O)CCCCCCCCC)COP(=O)([O-])OCC[N+](C)(C)C` (centres undefined) displayed an EC10x in the assay on Caco-2 [1] greater than 3000 µM. For the same compound, in the assay on Caco-2 [2], the EC50 came out at 1040 µM. For the same compound, in assay [3], the Potency index was 1.92.

In the case of `CCCCCCCCCC(=O)NCC(COP(=O)([O-])OCC[N+](C)(C)C)OCCCCCC` (centres undefined), the EC10x in the assay with Caco-2 [1] stood at 730 µM. For the same compound, the midpoint of the response in the assay on Caco-2 [2], the EC50, lay at 420 µM. Also, the Potency index in assay [3] worked out at 2.38.
